Assay results taken from ChEMBL document CHEMBL4138162, “Design and synthesis of small molecule agonists of EphA2 receptor” (Eur J Med Chem, 2018).
Calls of active or inactive are those of the source. The calls are words filed in the database; no cut-off is given here.

Columns and labels:
[1] = molecular target: Ephrin type-A receptor 2 (Homo sapiens) (UniProt P29317); assay: Agonist activity against EphA2 (unknown origin) overexpressed in MDA-MB-231-A2 cells assessed as increase in phosphorylated EphA2 levels at 2 to 50 uM after 30 mins by immunoprecipitation and immunoblot assay relative to 50 uM doxazosin; format: cell-based
Ephrin type-A receptor 2 (Homo sapiens), sequence (P29317 whole entry): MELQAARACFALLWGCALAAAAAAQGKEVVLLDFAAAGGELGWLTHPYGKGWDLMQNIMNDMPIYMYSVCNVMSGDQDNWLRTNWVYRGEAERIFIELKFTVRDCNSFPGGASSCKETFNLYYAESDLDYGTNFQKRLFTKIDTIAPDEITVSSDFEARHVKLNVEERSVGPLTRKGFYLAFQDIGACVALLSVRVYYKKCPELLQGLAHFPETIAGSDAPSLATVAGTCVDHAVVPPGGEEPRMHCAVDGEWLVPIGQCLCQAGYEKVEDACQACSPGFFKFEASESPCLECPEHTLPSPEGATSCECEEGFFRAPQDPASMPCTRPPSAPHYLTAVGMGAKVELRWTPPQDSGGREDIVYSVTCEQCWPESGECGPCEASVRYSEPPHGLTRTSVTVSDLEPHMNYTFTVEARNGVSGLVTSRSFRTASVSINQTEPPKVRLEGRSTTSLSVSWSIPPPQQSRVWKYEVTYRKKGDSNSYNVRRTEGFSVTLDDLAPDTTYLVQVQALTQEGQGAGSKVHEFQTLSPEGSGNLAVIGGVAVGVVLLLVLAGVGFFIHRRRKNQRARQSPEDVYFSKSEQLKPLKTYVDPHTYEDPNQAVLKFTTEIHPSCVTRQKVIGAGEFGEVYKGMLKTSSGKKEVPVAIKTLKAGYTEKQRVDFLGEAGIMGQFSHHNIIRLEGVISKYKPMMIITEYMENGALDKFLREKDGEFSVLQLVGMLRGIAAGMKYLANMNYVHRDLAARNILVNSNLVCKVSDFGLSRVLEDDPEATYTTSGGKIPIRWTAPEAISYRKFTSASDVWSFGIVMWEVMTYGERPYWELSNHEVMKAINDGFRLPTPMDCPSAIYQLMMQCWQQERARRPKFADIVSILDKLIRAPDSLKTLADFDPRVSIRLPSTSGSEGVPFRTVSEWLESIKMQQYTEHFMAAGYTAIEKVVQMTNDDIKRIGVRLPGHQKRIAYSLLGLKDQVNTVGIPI
Summary of the method: (§1)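 MDA-MB-231 cells stably overexpressing EphA2 (kept in 1 µg/ml puromycin) were plated at 100,000 cells/well, grown 24 h, then treated 30 min with compound (2, 10, 50 µM; DMSO stock at 200× final, 0.5% DMSO vehicle). Lysates in modified RIPA were immunoprecipitated with ephrin-A1-Fc on Protein G beads. Blots were probed for pEphA/B and EphA2, and pEphA2/total EphA2 was quantified by band densitometry.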

MDA-MB-231 = assay: Anticlonogenic activity against human MDA-MB-231 cells up to 10 uM after 14 days by crystal violet staining-based assay; format: functional, cell-based
Summary of the method: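 Parental MDA-MB-231 cells, 1000/well, cultured 24 h, then exposed to 0, 0.08, 0.4, 2 or 10 µM compound in 0.5% DMSO for 14 days. Colonies were fixed in 4% paraformaldehyde, rinsed in 20% methanol and stained with 0.5% crystal violet. Three independent experiments.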

[2] = molecular target: Ephrin type-A receptor 2 (Homo sapiens) (UniProt P29317); assay: Binding affinity to EphA2 in human MDA-MB-231 cells assessed as induction of EphA2 receptor internalization at 50 uM after 1 hr by immunofluorescence microscopy; format: cell-based
Summary of the method: (§2)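 MDA-MB-231 cells on fibronectin-coated coverslips, 24–48 h after seeding, treated 1 h with compound (0.4–50 µM) in 0.5% DMSO. Cells were then PFA-fixed on ice, permeabilized with NP-40 and immunostained with anti-EphA2 (D7) plus Alexa Fluor 488 secondary, with DAPI counterstain. Surface versus intracellular EphA2 was judged by fluorescence microscopy. Three independent repeats.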

[3] = molecular target: Ephrin type-A receptor 2 (Homo sapiens) (UniProt P29317); assay: Agonist activity against EphA2 (unknown origin) overexpressed in MDA-MB-231-A2 cells assessed as increase in phosphorylated EphA2 levels at 50 uM after 30 mins by immunoprecipitation and immunoblot assay; format: cell-based; summary of the method: as §1
[4] = molecular target: Ephrin type-A receptor 2 (Homo sapiens) (UniProt P29317); assay: Binding affinity to EphA2 in human MDA-MB-231 cells assessed as induction of EphA2 receptor internalization at 0.4 uM after 1 hr by immunofluorescence microscopy; format: cell-based; summary of the method: as §2

Activity [1] | SMILES | also measured
Active | COc1ccc(CC(=O)N2CCN(c3nc(N)c4cc(OC)c(OC)cc4n3)CC2)cc1 | –
inactive | COc1cc2nc(N3CCN(C(=O)Cc4ccc(OCc5ccccc5)cc4)CC3)nc(N3CCCC3)c2cc1OC | –
inactive | COc1cc2nc(N3CCN(C(=O)CCCCC(=O)N4CCN(c5nc(N)c6cc(OC)c(OC)cc6n5)CC4)CC3)nc(N)c2cc1OC | –
Active | COc1cc2nc(N3CCN(C(=O)Cc4ccc5ccccc5c4)CC3)nc(N)c2cc1OC | –
Active | COc1cc2nc(N3CCN(C(=O)Cc4ccc(OCc5ccccc5)cc4)CC3)nc(N)c2cc1OC | Activity (MDA-MB-231): Active
Active | COc1cc2nc(N3CCN(C(=O)c4ccc(I)cc4)CC3)nc(N)c2cc1OC | –
inactive | CCOc1cc2nc(N3CCN(C(=O)Cc4ccc(OCc5ccccc5)cc4)CC3)nc(N)c2cc1OCC | –
Active | COc1cc2nc(N3CCN(C(=O)c4ccc5ccccc5c4)CC3)nc(N)c2cc1OC | –
inactive | COc1cc2nc(N3CCN(C(=O)c4ccncc4)CC3)nc(N)c2cc1OC | –
– | COc1cc2nc(N3CCN(C(=O)C4COc5ccccc5O4)CC3)nc(N)c2cc1OC (centres undefined) | Activity [2]: Active
Active | CCc1ccc(C(=O)N2CCN(c3nc(N)c4cc(OC)c(OC)cc4n3)CC2)cc1 | –
Active | COc1cccc(CC(=O)N2CCN(c3nc(N)c4cc(OC)c(OC)cc4n3)CC2)c1 | –
inactive | COc1cc2nc(N3CCN(C(=O)c4cccs4)CC3)nc(N)c2cc1OC | –
Active | COc1cc2nc(N3CCN(C(=O)c4ccc5c(c4)OCO5)CC3)nc(N)c2cc1OC | –
Active | COc1cc2nc(N3CCN(C(=O)Cc4ccccc4)CC3)nc(N)c2cc1OC | –
inactive | CSc1ccc(C(=O)N2CCN(C(=O)c3ccc(SC)cc3)CC2)cc1 | –
inactive | COc1cc2nc(N3CCN(C(=O)c4ccc(Cl)c([N+](=O)[O-])c4)CC3)nc(N)c2cc1OC | –

Activity [1] | SMILES | also measured
inactive | COc1cc2nc(N3CCN(C(=O)C4CCCCC4)CC3)nc(N)c2cc1OC | –
inactive | CCCC(=O)N1CCN(c2nc(N)c3cc(OC)c(OC)cc3n2)CC1 | –
Active | COc1cc2nc(N3CCN(C(=O)c4ccc(Br)cc4)CC3)nc(N)c2cc1OC | –
Active | COc1cc2nc(N3CCN(C(=O)c4ccc(-c5ccccc5)cc4)CC3)nc(N)c2cc1OC | –
inactive | COc1cc2nc(N3CCN(C(=O)c4ccccn4)CC3)nc(N)c2cc1OC | –
inactive | CCCCCC(=O)N1CCN(c2nc(N)c3cc(OC)c(OC)cc3n2)CC1 | Activity (MDA-MB-231): Active
inactive | COc1cc2nc(N3CCN(C(=O)Cc4ccc(OCc5ccccc5)cc4)CC3)nc(N3CCCCC3)c2cc1OC | –
inactive | CCC(=O)N1CCN(c2nc(N)c3cc(OC)c(OC)cc3n2)CC1 | –
inactive | COc1cc2nc(N3CCN(C(C)=O)CC3)nc(N)c2cc1OC | –
Active | COc1cc2nc(N3CCN(C(=O)C(C)c4ccccc4)CC3)nc(N)c2cc1OC (centres undefined) | –
inactive | COc1cc2nc(N3CCN(C(=O)c4ccco4)CC3)nc(N)c2cc1OC | –
inactive | COc1ccc(C(=O)N2CCN(c3nc(N)c4cc(OC)c(OC)cc4n3)CC2)cc1 | –
inactive | COc1cc2nc(N3CCN(C(=O)Cc4ccc(OCc5ccccc5)cc4)CC3)nc(NC(C)=O)c2cc1OC | –
Active | COc1cc2nc(N3CCN(C(=O)CCCCCCCCCCC(=O)N4CCN(c5nc(N)c6cc(OC)c(OC)cc6n5)CC4)CC3)nc(N)c2cc1OC | Activity [3]: Active; Activity [4]: Active; Activity (MDA-MB-231): Active
inactive | COc1ccc(C(=O)N2CCN(C(=O)c3ccc(OC)cc3)CC2)cc1 | –
inactive | COc1cc2nc(N3CCN(C(=O)C4COc5ccccc5O4)CC3)nc(NC(C)=O)c2cc1OC (centres undefined) | –
inactive | COc1cc2nc(N3CCN(C(=O)c4ccno4)CC3)nc(N)c2cc1OC | –
